In article PMC11757988 (Scientific Reports, 2025):

How the values were obtained:
[1] = In vivo pharmacokinetic study, intravenous; design: species or system female Wistar rats; conditions: rat
In short: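 Eight-week-old female Wistar rats (250 ± 10 g), single i.v. dose of test compound solution at 10 mg/kg (nanoparticles at equivalent dose), saline control group. Tail-vein blood (300 µL) at 1–38 h into heparinized tubes; plasma by chilled centrifugation; acetonitrile protein precipitation, nitrogen drying, methanol reconstitution; HPLC-UV with plasma calibration 0.5–20 µg/mL; mean ± SD, n = 6.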

[2] = Blood compatibility study; assay type: cell-based; conditions: rat, heparinized whole blood
In short: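 Rat heparinized blood (0.2 mL) added to 3 mL normal saline containing test material at 1000 µg/mL, saline-only negative and distilled-water positive controls; 1 h at 37 °C with shaking; centrifuged 6000 rpm, 20 min; filtered supernatant read at 545 nm for released hemoglobin; activity = (sample − negative control absorbance)/positive control absorbance.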

[3] = Thermogravimetric analysis; assay type: physicochemical; conditions: TGA
In short: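 Samples of about 5 mg in platinum pans heated from 5 °C to 900 °C at 10 °C per min under nitrogen flowing at 60 mL per min; percentage weight loss recorded against temperature.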

[4] = female, Wistar, plasma, iv, 10 mg/kg
[5] = i.v., DZ 10 mg/kg equivalent, n = 6, listed as DZ-Solution

MRT inf [1, 4]: 2.97 ± 0.95 h
Tmax [1, 4]: 1 ± 0.78 h
AUC(0-inf) ([1]; female, Wistar, plasma, iv, 10 mg/kg, AUC0−∞, DZ 10 mg/kg equivalent, n = 6): 2300 µg·h/mL
Cmax ([1]; female, Wistar, plasma, iv, 10 mg/kg, C max, DZ 10 mg/kg equivalent, n = 6): 382 µg/mL
half-life ([1]; female, Wistar, plasma, iv, 10 mg/kg, t1/2, rat, DZ 10 mg/kg equivalent, n = 6): 3.45 h
AUC0−∞ [1, 5]: 2299.73 ± 0.67 µg·h/mL
C max [1, 5]: 381.59 ± 1.12 µg/mL
t1/2 [1, 5]: 3.44 ± 0.44 h
Temperature at which decomposition started [3]: 340–350 °C
SMILES: O=c1c(-c2ccc(O)cc2)coc2cc(O)ccc12 [DZ, daidzein]
hemolysis at 1 h, 1000 µg/mL [2]: 0.98 ± 0.14%
